The values below come from ChEMBL document CHEMBL3259773, “Indirubin core structure of glycogen synthase kinase-3 inhibitors as novel chemotype for intervention with 5-lipoxygenase” (J Med Chem, 2014).

Calls of active or inactive are those of the source. No cut-off for these calls is given here.

The target in experiment [1] is T1, Bifunctional epoxide hydrolase 2 (Homo sapiens) (UniProt P34913).
T1 sequence (whole entry): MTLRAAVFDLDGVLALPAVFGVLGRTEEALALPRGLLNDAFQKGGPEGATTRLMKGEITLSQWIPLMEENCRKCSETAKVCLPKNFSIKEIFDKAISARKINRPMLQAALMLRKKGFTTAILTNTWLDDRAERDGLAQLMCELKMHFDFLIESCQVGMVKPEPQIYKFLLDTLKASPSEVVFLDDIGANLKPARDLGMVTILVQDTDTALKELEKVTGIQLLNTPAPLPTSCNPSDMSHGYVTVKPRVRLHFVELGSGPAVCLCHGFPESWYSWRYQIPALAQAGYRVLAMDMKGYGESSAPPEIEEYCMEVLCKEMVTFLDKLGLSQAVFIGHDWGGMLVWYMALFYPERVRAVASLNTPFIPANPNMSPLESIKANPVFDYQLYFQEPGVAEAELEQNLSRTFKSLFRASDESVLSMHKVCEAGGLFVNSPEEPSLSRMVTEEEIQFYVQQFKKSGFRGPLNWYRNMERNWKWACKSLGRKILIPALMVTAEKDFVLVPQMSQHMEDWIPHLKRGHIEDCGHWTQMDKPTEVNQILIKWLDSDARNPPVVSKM
To be noted: at 10 µM.

For experiment [2], the target named is T2, Polyunsaturated fatty acid lipoxygenase ALOX15 (Homo sapiens) (UniProt P16050).
T2 sequence (whole entry): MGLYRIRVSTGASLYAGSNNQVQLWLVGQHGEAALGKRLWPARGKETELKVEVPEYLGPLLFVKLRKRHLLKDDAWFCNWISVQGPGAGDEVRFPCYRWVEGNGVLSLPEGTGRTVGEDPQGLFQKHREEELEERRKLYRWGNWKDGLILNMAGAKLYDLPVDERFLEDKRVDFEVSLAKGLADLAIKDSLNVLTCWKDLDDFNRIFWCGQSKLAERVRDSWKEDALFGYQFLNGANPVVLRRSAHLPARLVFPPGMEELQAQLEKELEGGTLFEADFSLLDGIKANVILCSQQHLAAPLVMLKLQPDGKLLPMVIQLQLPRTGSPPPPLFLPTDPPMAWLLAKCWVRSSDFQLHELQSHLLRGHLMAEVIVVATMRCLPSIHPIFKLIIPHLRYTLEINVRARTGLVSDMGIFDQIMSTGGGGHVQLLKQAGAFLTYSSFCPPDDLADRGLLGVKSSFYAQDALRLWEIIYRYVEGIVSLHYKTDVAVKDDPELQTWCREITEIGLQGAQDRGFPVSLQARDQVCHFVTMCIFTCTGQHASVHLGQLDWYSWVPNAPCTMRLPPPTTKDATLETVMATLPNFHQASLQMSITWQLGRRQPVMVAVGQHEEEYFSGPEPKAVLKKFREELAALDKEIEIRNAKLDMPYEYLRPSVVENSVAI
Briefly: Inhibition of 15-LO in human monocytes assessed as 12/15-HETE formation at 0.1 to 10 uM for 10 mins by UPLC-MS/MS analysis. Type of experiment: cell-based. A digest of the protocol: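 Human monocytes (2 × 10^6 cells/mL) were preincubated with vehicle (0.1% v/v DMSO) or compound for 10 min at 37 °C. They were then stimulated for 10 min at 37 °C with 2.5 μM A23187 plus 10 μM AA. 12-HETE and 15-HETE were measured by UPLC–MS/MS as peak areas normalized to the internal standard PGB1, expressed as percent of control; n = 3.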

As to `O=C1Nc2cc(Br)ccc2/C1=C1/Nc2ccccc2/C1=N\O` [6BIO], in experiment [1], the inhibition entry was “Active”. The inhibition result in experiment [2] is “inactive”.
